Experimental findings from ChEMBL document CHEMBL1123309, “Esters and lactones of phenolic amino carboxylic acids: prodrugs for iron chelation” (J Med Chem, 1986) are described below.

SMILES strings stand for the structures. “And” between values parts separate entries of the source, which are not always exact repeats. Identical values can stand only once. A value given as a limit tells only on which side of the number the result lay.

Data set [1] can be described thus: Compound was evaluated for lethal dose after intraperitoneal administration using iron overload rat model. It counts as toxicity, organism-based. The settings on record: in vivo, ip.
The subject of data set [2] is Rattus norvegicus. As to the kind of experiment: Percent change in iron levels was determined in feces using iron overload rat model where the route of administration is Intraperitoneal. The format is functional.
For data set [3], the system named is Rattus norvegicus. In words: Percent change in iron levels was determined in urine using iron overload rat model where the route of administration is Peroral. The format is functional.
For data set [4], the system named is Rattus norvegicus. In words: Percent change in iron levels was determined in urine using iron overload rat model where the route of administration is Intraperitoneal. It counts as functional.
The subject of data set [5] is Rattus norvegicus. As to the kind of experiment: Percent change in iron levels was determined in feces using iron overload rat model where the route of administration is Peroral. The format is functional.
The subject of data set [6] is Mus musculus. As to the kind of experiment: BDF1 male mice were administered with 200 mg/kg intraperitoneally and number of survivors was determined out of 10 tested. The format is functional. The settings on record: route intraperitoneal, 200 mg/kg. The method, boiled down: (§1)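 Male BDF1 mice were iron-loaded by transfusion of canine red cells. The cells were heparinised, washed twice in isotonic saline and heated at 50 °C for 30 min. Dosing started two days after the last transfusion, once daily for 7 consecutive days. Compounds were given in distilled water or as a fine aqueous suspension with Polysorbate 80 (2% final). Toxic signs were recorded daily and survivors counted per group.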

Data set [7] relates to Mus musculus. In words: BDF1 male mice were administered reduced to 100 mg/kg on day 4 intraperitoneally and percent change in iron levels was determined in Liver. The format is functional. As to conditions: route oral, in the assay text read “orally” for “intraperitoneally”. The method, boiled down: (§2)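 Male BDF1 mice made iron-overloaded by transfusion of washed, heat-treated (50 °C, 30 min) canine red cells. Dosing began 2 days after the last transfusion, once daily for 7 days, in distilled water or 2% Polysorbate 80 suspension. Daily group urine was collected. Pooled feces were digested in 1 N HCl (90 °C, 30 min). Liver and spleen were homogenized in saline. Iron was measured by atomic absorption and expressed as % change vs transfused controls.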

Data set [8] has as its system Mus musculus. In words: BDF1 male mice were administered reduced to 100 mg/kg on day 4 intraperitoneally and percent change in iron levels was determined in Feces. It counts as functional. As to conditions: route oral, in the assay text read “orally” for “intraperitoneally”. Put shortly: as §2
The subject of data set [9] is Mus musculus. As to the kind of experiment: BDF1 male mice were administered with 200 mg/kg intraperitoneally and percent change in iron levels was determined in Feces. As to conditions: route intraperitoneal. The format is functional. Put shortly: as §2
Data set [10] concerns Mus musculus. In words: BDF1 male mice were administered reduced to 100 mg/kg on day 4 intraperitoneally and percent change in iron levels was determined in Spleen. As to conditions: route oral, in the assay text read “orally” for “intraperitoneally”. It counts as functional. The method, boiled down: as §2
Data set [11] deals with Mus musculus. In words: BDF1 male mice were administered with 200 mg/kg intraperitoneally and percent change in iron levels was determined in Spleen. It counts as functional. The settings on record: route intraperitoneal. The method, boiled down: as §2
The test system of data set [12] is Mus musculus. In words: BDF1 male mice were administered reduced to 100 mg/kg on day 4 intraperitoneally and percent change in iron levels was determined in Urine. It counts as functional. As to conditions: route oral, in the assay text read “orally” for “intraperitoneally”. The method, boiled down:
as §2

Data set [13] has as its system Mus musculus. As to the kind of experiment: BDF1 male mice were administered with 200 mg/kg intraperitoneally and percent change in iron levels was determined in Urine. The format is functional. As to conditions: route intraperitoneal. The method, boiled down:
as §2

Data set [14] in a line: First order rate constant was determined titrimetrically at pH 7.5 in the presence of Cu(II).
A short description of data set [15]: Half life was determined titrimetrically at pH 7.5 in the presence of Zn(II)Half life was determined (measured in water).
The nature of data set [16]: First order rate constant was determined titrimetrically at pH 7.5 in the presence of Zn(II).
In data set [17] the test system is Mus musculus. As to the kind of experiment: BDF1 male mice were administered with the compound orally and number of survivors was determined out of 10 tested at a dose 200 mg/kg peroral. It counts as functional. As to conditions: route oral. The method, boiled down:
as §1

The nature of data set [18]: Half life was determined titrimetrically at pH 7.5 in the presence of Co(II)Half life was determined (measured in water).
The test system of data set [19] is Mus musculus. As to the kind of experiment: BDF1 male mice were administered with 200 mg/kg orally and percent change in iron levels was determined in Urine. The format is functional. The settings on record: route oral. Put shortly: as §2
The nature of data set [20]: First order rate constant was determined titrimetrically at pH 7.5 in the presence of Co(II).
Data set [21] can be described thus: Half life was determined titrimetrically at pH 10.5 in the absence of metal ironHalf life was determined Spectrophotometrically. It counts as ADME.
A short description of data set [22]: First order rate constant was determined titrimetrically at pH 10.5 in the absence of metal iron. It counts as ADME.
For data set [23], the system named is Mus musculus. As to the kind of experiment: BDF1 male mice were administered with 200 mg/kg orally and percent change in iron levels was determined in Spleen. As to conditions: route oral. The format is functional. Put shortly: as §2
Data set [24] is described as follows: Half life was determined titrimetrically at pH 7.5 in the presence of Cu(II) Half life was determined.
The subject of data set [25] is Mus musculus. In words: BDF1 male mice were administered with 100 mg/kg orally and percent change in iron levels was determined in Feces. It counts as functional. As to conditions: route oral. Put shortly:
as §2

For data set [26], the system named is Mus musculus. As to the kind of experiment: BDF1 male mice were administered with the compound orally and number of survivors at a dose 25 mg/kg peroral was determined out of 10 tested. As to conditions: route oral. It counts as functional. Put shortly: as §1
The subject of data set [27] is Mus musculus. In words: BDF1 male mice were administered with 50 mg/kg orally and percent change in iron levels was determined in Urine. As to conditions: route oral. The format is functional. Put shortly:
(§3)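 Hypertransfused male BDF1 mice (canine red cells, washed and heated at 50 °C for 30 min) were dosed orally for 7 days with compound in distilled water or a fine suspension with Polysorbate 80 (2% final). Daily group urine and pooled feces (1 N HCl digest, 90 °C, 30 min, triplicate) were collected, and liver and spleen were homogenized. Iron was measured by atomic absorption and reported as % change vs transfused control.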

Data set [28] in a line: Half life was determined titrimetrically at pH 7.5 in the presence of Fe(III)Half life was determined.
Data set [29] relates to Mus musculus. As to the kind of experiment: BDF1 male mice were administered with 25 mg/kg orally and percent change in iron levels was determined in Feces. It counts as functional. As to conditions: route oral. The method, boiled down:
as §3

In data set [30] the test system is Mus musculus. In words: BDF1 male mice were administered with 200 mg/kg orally and percent change in iron levels was determined in Feces. The format is functional. The settings on record: route oral. Put shortly: as §2
For data set [31], the system named is Mus musculus. In words: BDF1 male mice were administered with 200 mg/kg orally and percent change in iron levels was determined in Liver. As to conditions: route oral. The format is functional. The method, boiled down: as §2
Data set [32] can be described thus: Half life was determined titrimetrically at pH 10.5 in the presence of Fe(III)Half life was determined (measured in water). As to conditions: pH 7.5, in the assay text read “pH 7.5” for “pH 10.5”. The format is ADME. Put shortly:
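Metal and chelator were each 5 × 10⁻⁴ M. Constant pH was held with 0.05 M NaOH. Hydrolysis rate came from base consumption, with first-order kinetics.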

In data set [33] the test system is Mus musculus. In words: BDF1 male mice were administered with 25 mg/kg orally and percent change in iron levels was determined in Spleen. The format is functional. As to conditions: route oral. The method, boiled down:
as §3

Data set [34] deals with Mus musculus. As to the kind of experiment: BDF1 male mice were administered with 50 mg/kg orally and percent change in iron levels was determined in Liver. It counts as functional. The settings on record: route oral. Put shortly: as §3
Data set [35] has as its system Mus musculus. In words: BDF1 male mice were administered with the compound orally and number of survivors was determined out of 10 tested at a dose 50 mg/kg peroral. It counts as functional. As to conditions: route oral. The method, boiled down:
as §1

For data set [36], the system named is Mus musculus. As to the kind of experiment: BDF1 male mice were administered with 100 mg/kg orally and percent change in iron levels was determined in Spleen. The format is functional. As to conditions: route oral. The method, boiled down:
as §2

The test system of data set [37] is Mus musculus. In words: BDF1 male mice were administered with 25 mg/kg orally and percent change in iron levels was determined in Urine. The format is functional. As to conditions: route oral. Put shortly:
as §3

Data set [38] concerns Mus musculus. As to the kind of experiment: BDF1 male mice were administered with 100 mg/kg orally and percent change in iron levels was determined in Urine. The format is functional. As to conditions: route oral. The method, boiled down:
as §2

Data set [39] deals with Mus musculus. As to the kind of experiment: BDF1 male mice were administered with 25 mg/kg orally and percent change in iron levels was determined in Liver. As to conditions: route oral. The format is functional. Put shortly:
as §3

Data set [40] deals with Mus musculus. In words: BDF1 male mice were administered with 100 mg/kg orally and percent change in iron levels was determined in Liver. The format is functional. The settings on record: route oral. Put shortly: as §2
The test system of data set [41] is Mus musculus. As to the kind of experiment: BDF1 male mice were administered with 50 mg/kg orally and percent change in iron levels was determined in Spleen. The format is functional. As to conditions: route oral. The method, boiled down:
as §3

The test system of data set [42] is Mus musculus. As to the kind of experiment: BDF1 male mice were administered with the compound orally and number of survivors was determined out of 10 tested at a dose 100 mg/kg peroral. It counts as functional. As to conditions: route oral. The method, boiled down:
as §1

Data set [43] relates to Mus musculus. In words: BDF1 male mice were administered with 50 mg/kg orally and percent change in iron levels was determined in Feces. The format is functional. The settings on record: route oral. Put shortly:
as §3

For `COC(=O)C(NCCNC(C(=O)OC)c1ccccc1O)c1ccccc1O` (centres undefined), the LD50 (as a rule, the dose at which mortality reaches 50%) in data set [1] is at least 800 mg/kg. For the same compound, the Iron change in data set [2] was 104%; in data set [3], 115%; in [4], 188%; in [5] it was 89%.

The compound `O=C(O)CN(CCN(CC(=O)O)Cc1ccccc1O)Cc1ccccc1O` displayed an LD50 in data set [1] of at least 800 mg/kg. Further, the Iron change was 195% in data set [2]; 40% in data set [3]; -3% in [7]; -7% in [8]; 38% in data set [9]; -9% in data set [10]. Also, the Iron change in data set [4] is 196%; in data set [11], -5%; in [12] it was 14%; in data set [13], 50%; in data set [5] it was 53%. For the same compound, the No. of survivors in data set [6] is 10 and 9.

With `CCOC(=O)C(NCCNC(C(=O)OCC)c1ccccc1O)c1ccccc1O` (centres undefined), the median lethal dose (LD50) in data set [1] was at least 800 mg/kg.

Consider `COC(=O)CN(CCN(CC(=O)OC)Cc1ccccc1O)Cc1ccccc1O`, for which the “10E2 k1” value in data set [14] amounted to 0.513 min⁻¹; in data set [16], 3.66 min⁻¹; in [20] it was 0.436 min⁻¹; in [22] it was 0.325 min⁻¹. Moreover, in [1], the 50% lethal dose (LD50) was at least 800 mg/kg. Further, the half-life (commonly the time in which the quantity being followed falls by half) in [15] stood at 0.318 h; in [18], 2.72 h; in data set [21] it was 3.57 h; in data set [24], 2.25 h; in data set [28] it was 0.328 h; in data set [32] it was 5.4 min. For the same compound, the No. of survivors in data set [17], in [26], in [35] and in [42] was 10 each time. For the same compound, the Iron change was 390% in data set [2]; 127% in [19]; -29% in data set [23]; -2% in data set [25]; 588% in data set [3]; 49% in data set [27]. For the same compound, the Iron change was -10% in data set [29]; -71% in [30]; -53% in [31]; 694% in [4]; -7% in [33]; -27% in [34]. Further, the Iron change in data set [36] was -12%; in data set [37] it was 30%; in [38], 34%; in data set [39], -20%; in [40] it was -42%; in data set [41], -12%. Further, the Iron change in [5] was found to be 369%; in data set [43], 8%.
